697 NFkB inh: inhibitors of the PMA/ionomycin-induced NF-kB reporter in 697 B cells | 697 B-cell NF-kB luciferase reporter, 16 h | inhibition, % at 4 µM | hit rate 0.33% among 330,000; in the data active = inhibition above about 35%
Jurkat NFkB inh: lowers PMA/ionomycin-induced NF-kB signal in Jurkat cells | PMA/ionomycin-induced NF-kB luciferase reporter, luminescence | inhibition, % at 4 µM | hit rate 0.53% among 330,000; in the data active = inhibition above about 50%
APP 5UTR inh: APP translation inhibition. hit rate 0.82% among 190,000. SH-SY5Y APP 5'UTR-luciferase reporter, luminescence. inhibition, % at 2 µM. AID 1285;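 active = inhibition above a set limit, derived from the sample mean plus 3 SD, cut at about 45% in these data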
H9c2 TAG inh: reduces triacylglycerol accumulation in H9c2 cells | Nile Red lipid (TAG) fluorescence; cells loaded with 200 µM oleic acid | inhibition, % at 12.5 µM | hit rate 0.66% among 230,000;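 active = pattern-corrected inhibition of lipid staining of at least 50% with the nuclear-stain viability signal not falling by more than 50%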;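 also: 0% = DMSO wells and 100% = triacsin C control wells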
aSyn 5UTR inh: 5' untranslated region of α-synuclein, MLPCN primary screen | alpha-synuclein 5'UTR reporter, inhibitor activity | inhibition, % (tested at 7.5 µM) | hit rate 0.82% among 300,000 | AID 1813; in the data active = inhibition above about 60%;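 also: H4 neuroglioblastoma cells stably carrying SNCA 5'UTR luciferase fusion; 0% = DMSO wells and 100% = positive control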
Hep lipid drop: modulators of hepatic lipid droplet formation. AML12 mouse hepatocytes, oleate lipid droplets, BODIPY imaging. inhibition, % at 6.5 µM. hit rate 0.4% among 240,000. AID 1656;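 active = lipid droplet intensity inhibited by at least 50%, with more than 500 cells counted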
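Test system: AML12 hepatocytes (mouse); reagent: oleate loading, 100 µM; dosing: one dose, 6.5 µM compound; incubation: overnight exposure; signal: fluorescence imaging, 20x objective, two fields per well; read-out basis: % inhibition of corrected integrated BODIPY droplet signal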
Lipid drop inh: hepatic lipid droplet formation inhibition, confirmed. AML12 mouse hepatocytes, BODIPY lipid droplet imaging; droplets induced with 100 µM oleic acid. inhibition, % at 5.2 µM. hit rate 65% among 870. shares compounds with Hep lipid drop;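 active = inhibition of lipid droplet metric at least 50%, with more than 300 cells in each of four replicates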;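 also: plate controls were DMSO with oleic acid for no effect and 5 µM Triacsin-C for full effect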
AML12 tox img: counter-screen for cytotoxicity in AML12 mouse hepatocytes | DAPI nuclear morphology cytotoxicity imaging; stronger effect = higher value; cells fed 100 µM oleate overnight | z-score at 5 µM | shares compounds with Hep lipid drop | AID 463200 | hit rate 3% among 870; in the data active = z-score above about 6.3;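 also: compound exposure lasted overnight at 37 °C before fixation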
AML12 tox conf: confirmation of cytotoxicity in AML12 mouse hepatocytes | shares compounds with Hep lipid drop | AML12 mouse hepatocyte viability, ATP luminescence; cells loaded with 100 µM oleic acid | cytotoxicity, % at 50 µM | 530 tested, under 10 active | AID 463219;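 active = cytotoxicity above 50% in each of four replicates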;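 also: compound exposure lasted overnight at 37 °C before the ATP read; 0% = DMSO-treated cells and 100% = wells with no cells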
Numbers without * were called inactive. The list is not random: actives were taken first. Their share in the collection is about 1.9%.

Screening N#C/C(=C\c1ccco1)C(=O)NCc1ccccc1 returned 697 NFkB inh -7, Jurkat NFkB inh -8, APP 5UTR inh -11, aSyn 5UTR inh -25 and Hep lipid drop 0.
Screening Cc1nc([N+](=O)[O-])c(Br)n1Cc1ccccc1 returned 697 NFkB inh -11, Jurkat NFkB inh -15, H9c2 TAG inh -2, aSyn 5UTR inh -8 and Hep lipid drop 6.
Screening Nc1ccc2oc(-c3cccc4ccccc34)nc2c1 returned 697 NFkB inh -99, Jurkat NFkB inh -114, APP 5UTR inh 49*, H9c2 TAG inh 12 and aSyn 5UTR inh 71*.
`Cc1c(O)ccc(/C=N/Nc2nc(-c3cccnc3)nc3ccccc23)c1O` gave 697 NFkB inh -62, Jurkat NFkB inh -3, H9c2 TAG inh 69*, aSyn 5UTR inh -77, Hep lipid drop 52*, Lipid drop inh 81* and AML12 tox img 11*.
`CCCC(=O)Nc1c2c(nc3ccccc13)N(c1ccccc1)CC2` gave 697 NFkB inh -1, Jurkat NFkB inh -8, APP 5UTR inh -6, H9c2 TAG inh 18, aSyn 5UTR inh -10, Hep lipid drop 52*, Lipid drop inh 44 and AML12 tox img 0.44.
For COC(=O)c1c(N2C(=O)[C@H]3[C@@H](C2=O)[C@]2(C(=O)Nc4c(C)cc(C)cc42)N2CCC[C@@H]32)sc(C)c1C the results were 697 NFkB inh 16, Jurkat NFkB inh -14, APP 5UTR inh -17, H9c2 TAG inh 12, aSyn 5UTR inh 6, Hep lipid drop 68*, Lipid drop inh 32 and AML12 tox img 0.064.
Screening C/C(=N\Nc1ccc([N+](=O)[O-])cc1[N+](=O)[O-])C(C)(C)C(C(=O)O)C(=O)O returned 697 NFkB inh 2, Jurkat NFkB inh 27, APP 5UTR inh -5, aSyn 5UTR inh 1 and Hep lipid drop 9.
For C=CCN(C(=O)c1csnn1)C(C(=O)NC1CCCCC1)c1ccccc1F (stereo unspecified) the results were 697 NFkB inh -7, Jurkat NFkB inh -11, aSyn 5UTR inh 2, Hep lipid drop 56*, Lipid drop inh 93*, AML12 tox img -0.66 and AML12 tox conf 12.
For COc1cccc(O)c1CN1CCC(C(=O)Nc2ccc(Oc3cccnc3)cc2)CC1 the results were 697 NFkB inh -20, Jurkat NFkB inh -6, H9c2 TAG inh -11, aSyn 5UTR inh 24 and Hep lipid drop -5.
For CCc1sc(C(=O)Nc2cc(S(=O)(=O)N3CCOCC3)ccc2OC)cc1C the results were 697 NFkB inh 24, Jurkat NFkB inh -6 and H9c2 TAG inh -3.
`N#Cc1ccccc1Sc1ccccc1C(=O)Nc1ccc2ccccc2c1` gave 697 NFkB inh 17, Jurkat NFkB inh 5, APP 5UTR inh -3, aSyn 5UTR inh 18 and Hep lipid drop 21.
`CC1CC(C)CN(C(=O)c2ccc(NC(=O)c3ccc(=O)[nH]c3)cc2)C1` (stereo unspecified) gave 697 NFkB inh 4, Jurkat NFkB inh 4, APP 5UTR inh -7, H9c2 TAG inh 14, aSyn 5UTR inh 13 and Hep lipid drop 0.
Screening COc1ccc(/C=C\C(=O)NCc2ccc3[nH]c(C)cc3c2)cc1OC returned 697 NFkB inh 11, Jurkat NFkB inh 2, APP 5UTR inh 15, H9c2 TAG inh 40, aSyn 5UTR inh 25, Hep lipid drop 74*, Lipid drop inh 96*, AML12 tox img -0.4 and AML12 tox conf 16.
`Cc1cccc(CN2C(=O)N/C(=C/c3cc(C)n(-c4cc(C)ccn4)c3C)C2=O)c1` gave 697 NFkB inh 15, Jurkat NFkB inh -5, APP 5UTR inh -2, H9c2 TAG inh 33, aSyn 5UTR inh 10, Hep lipid drop 81*, Lipid drop inh 105*, AML12 tox img -0.23 and AML12 tox conf 7.
Screening C=CC[C@H](CC(=O)N(CCO)Cc1ccccc1)C(=O)N[C@H](COC(=O)[C@@H](CC=C)CC(=O)OC(C)(C)C)Cc1ccccc1 returned 697 NFkB inh 0, Jurkat NFkB inh -5 and H9c2 TAG inh 21.
